From ChEMBL document CHEMBL1128448, “Synthesis and antifungal activity of new azole derivatives containing an N-acylmorpholine ring” (1995)
Converted amounts (≈) assume the structure as drawn.

What was measured:
Aspergillus niger = test: In vitro evaluation of minimum inhibitory concentration against Aspergillus niger 18; type: functional
How it was run: (§1)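 Stocks are 800 μg/mL in 50% ethanol. Each plate gets 10 μL of inoculum at 10^5 cfu/mL. Incubation at 25 °C, 48 h for yeasts and 120 h for dermatophytes and molds. Organisms are ATCC strains or clinical isolates.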

Rattus norvegicus [1] = test: In vivo evaluation of antifungal activity against vaginal candidosis in rat at dose 0.25 mg/kg on 15th day; type: functional
How it was run: (§2)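 Groups of 10 female Wistar rats given estradiol 25 mg/kg sc on day -5, infected intravaginally with C. albicans by sterile swab on day 0; infection confirmed on day 3 by swab culture (TSB, then Sabouraud agar). Oral dosing once daily on days 3, 4, 5; vehicle controls. Vaginal swabs cultured on days 10 and 15; read-out % cured (culture-negative).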

Mus sp. = test: In vivo evaluation of % survival rate after peroral administration on 9th day at dose 0.5 mg/kg; type: functional; details: route oral, 0.5 mg/kg
Aspergillus flavus = test: In vitro evaluation of minimum inhibitory concentration against Aspergillus flavus 19; type: functional; how it was run: as §1
Candida parapsilosis [2] = test: Evaluation of In vitro antifungal activity against Candida parapsilosis C292 by broth macro dilution method; type: functional; details: Lodderomyces parapsilosis
How it was run: (§3)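 Yeast MIC and MFC by broth macrodilution per NCCLS M27-P in RPMI-1640 buffered with 0.165 M MOPS. Fluconazole in sterile water, other drugs in DMSO. C. parapsilosis ATCC 22019 is the reference strain in each run. MIC is the lowest concentration with turbidity ≤ the 80% inhibition standard. For MFC, 0.04 mL from clear tubes is plated on Sabouraud agar; MFC is the lowest concentration giving ≤1 colony.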

Candida albicans [3] = test: In vivo evaluation of minimum inhibitory concentration against Candida albicans 60; type: functional
How it was run: (§4)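 Broth macrodilution MIC following NCCLS M27-P, in RPMI-1640 buffered with 0.165 M MOPS. Fluconazole was dissolved in water and other drugs in DMSO. C. parapsilosis ATCC 22019 served as the reference strain in every run. MIC was the lowest concentration giving turbidity at or below the 80% inhibition standard.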

Cryptococcus neoformans [4] = test: Evaluation of In vitro antifungal activity against Cryptococcus neoformans 74 by broth macro dilution method; type: functional; how it was run: as §3
Candida parapsilosis [5] = test: In vitro evaluation of minimum inhibitory concentration against Candida parapsilosis 61; type: functional; how it was run: as §1
Pichia kudriavzevii = test: In vitro evaluation of minimum inhibitory concentration against Candida krusei 70; type: functional; how it was run: as §1
Candida albicans [6] = test: Evaluation of […] antifungal activity against Candida albicans 60 by broth macro dilution method; type: functional; how it was run: as §3
Mus musculus [7] = test: In vivo evaluation of % survival rate after peroral administration on 9th day at dose 0.5 mg/kg(as a water solution in (hydroxypropyl -beta-cyclodextrin)); type: functional; details: route oral
How it was run: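 Groups of 10 male mice were infected iv with 0.2 mL of C. albicans at (2-8) × 10^7 cfu/mL. Oral doses were given at 1, 4 and 24 h post-infection. Vehicle-only controls were included, with at least 90% control mortality by day 3. Percent survival was recorded on days 3, 5, 7 and 9.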

Rattus norvegicus [8] = test: In vivo evaluation of antifungal activity against vaginal candidosis in rat at dose 0.1 mg/kg on 10th day; type: functional
How it was run: (§5)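 Groups of 10 female Wistar rats given estradiol 25 mg/kg sc on day -5, then vaginally inoculated with C. albicans on day 0. Infection is confirmed by culture of day-3 swabs. Compound is dosed orally once daily on days 3–5; controls get vehicle. Cure is scored by culture of vaginal swabs taken on days 10 and 15.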

Trichophyton benhamiae = test: In vitro evaluation of minimum inhibitory concentration against Trichophyton mentagrophytes 23; type: functional, Arthroderma benhamiae; how it was run: as §1
Rattus norvegicus [9] = test: In vivo evaluation of antifungal activity against vaginal candidosis in rat at dose 0.25 mg/kg on 10th day; type: functional; how it was run: as §2
Candida albicans [10] = test: Evaluation of In vitro antifungal activity against Candida albicans C52 by broth macro dilution method; type: functional; how it was run: as §3
Nakaseomyces glabratus = test: In vitro evaluation of minimum inhibitory concentration against Torulopsis glabrata 78; type: functional; how it was run: as §1
Candida albicans [11] = test: In vivo evaluation of minimum inhibitory concentration against Candida albicans 406; type: functional; how it was run: as §4
Microsporum canis = test: In vitro evaluation of minimum inhibitory concentration against Microsporum canis 47; type: functional; how it was run: as §1
Candida albicans [12] = test: Evaluation of In vitro antifungal activity against Candida albicans 60 by broth macro dilution method
[13] = system: Meyerozyma guilliermondii; test: Evaluation of In vitro antifungal activity against Candida guilliermondii 26 by broth macro dilution method; type: functional; how it was run: as §3
Candida tropicalis = test: Evaluation of In vitro antifungal activity against Candida tropicalis 2.11 by broth macro dilution method; type: functional; how it was run: as §3
Cryptococcus neoformans [14] = test: Evaluation of In vitro antifungal activity against Cryptococcus neoformans 87 by broth macro dilution method; type: functional; how it was run: as §3
Rattus norvegicus [15] = test: In vivo evaluation of antifungal activity against vaginal candidosis in rat at dose 0.1 mg/kg on 15th day; type: functional; how it was run: as §5
Candida albicans [16] = test: Evaluation of In vitro antifungal activity against Candida albicans 31 by broth macro dilution method; type: functional; how it was run: as §3
Mus musculus [17] = test: In vivo evaluation of % survival rate after peroral administration on 7th day at dose 0.5 mg/kg; type: functional; details: route oral, 0.5 mg/kg
Kluyveromyces marxianus = test: Evaluation of In vitro antifungal activity against yeasts by broth macro dilution method; type: functional; how it was run: as §3
Rhodotorula mucilaginosa = test: In vitro evaluation of minimum inhibitory concentration against Rhodotorula rubra 16; type: functional; how it was run: as §1
Candida albicans [18] = test: Evaluation of In vitro antifungal activity against Candida albicans 76 by broth macro dilution method; type: functional; how it was run: as §3

**Q.** For `C[C@H]1N(C(=O)c2ccc(C(F)(F)F)cc2)CCO[C@@]1(Cn1cncn1)c1ccc(F)cc1F` (stereo in doubt; (-)-41), which MIC (Aspergillus niger) is on record?
**A.** The MIC was 80 µg/mL (≈ 172 µM).

**Q.** What about the Cure rate (Rattus norvegicus [1]) of the same compound?
**A.** Its Cure rate is 60%.

**Q.** And the Survival (Mus sp.)?
**A.** Its Survival is 40%.

**Q.** And the MIC (Aspergillus flavus)?
**A.** The MIC was 40 µg/mL (≈ 85.8 µM).

**Q.** And the MFC (Candida parapsilosis [2])?
**A.** Its MFC is > 64 µg/mL.

**Q.** And the MIC (Candida parapsilosis [2])?
**A.** Its MIC is 2 µg/mL (≈ 4.29 µM).

**Q.** What about the MIC (Candida albicans [3]) of the same compound?
**A.** The MIC was 0.31 µg/mL (≈ 0.665 µM).

**Q.** What about the MFC (Cryptococcus neoformans [4]) of the same compound?
**A.** The MFC was 0.25 µg/mL (≈ 0.536 µM).

**Q.** What about the MIC (Cryptococcus neoformans [4]) of the same compound?
**A.** The MIC was 0.125 µg/mL (≈ 0.268 µM).

**Q.** And the MIC (Candida parapsilosis [5])?
**A.** The MIC was 10 µg/mL (≈ 21.4 µM).

**Q.** What about the MIC (Pichia kudriavzevii) of the same compound?
**A.** The MIC was 40 µg/mL (≈ 85.8 µM).

**Q.** And the MIC (Candida albicans [6])?
**A.** Its MIC is 0.25 µg/mL (≈ 0.536 µM).

**Q.** And the survival at 0.5 mg/kg (Mus musculus [7])?
**A.** The survival at 0.5 mg/kg was 30%.

**Q.** What about the Cure rate (Rattus norvegicus [8]) of the same compound?
**A.** The Cure rate was 10%.

**Q.** And the MIC (Trichophyton benhamiae)?
**A.** Its MIC is 40 µg/mL (≈ 85.8 µM).

**Q.** What about the Cure rate (Rattus norvegicus [9]) of the same compound?
**A.** Its Cure rate is 40%.

**Q.** What about the MFC (Candida albicans [10]) of the same compound?
**A.** Its MFC is > 64 µg/mL.

**Q.** What about the MIC (Candida albicans [10]) of the same compound?
**A.** Its MIC is 0.125 µg/mL (≈ 0.268 µM).

**Q.** What about the MIC (Nakaseomyces glabratus) of the same compound?
**A.** The MIC was 10 µg/mL (≈ 21.4 µM).

**Q.** What about the MIC (Candida albicans [11]) of the same compound?
**A.** Its MIC is 0.15 µg/mL (≈ 0.322 µM).

**Q.** And the MIC (Microsporum canis)?
**A.** The MIC was 20 µg/mL (≈ 42.9 µM).

**Q.** What about the MFC (Candida albicans [12]) of the same compound?
**A.** Its MFC is > 64 µg/mL.

**Q.** And the MFC [13]?
**A.** The MFC was > 64 µg/mL.

**Q.** And the MIC [13]?
**A.** The MIC was 8 µg/mL (≈ 17.2 µM).

**Q.** And the MFC (Candida tropicalis)?
**A.** The MFC was > 64 µg/mL.

**Q.** And the MIC (Candida tropicalis)?
**A.** The MIC was 4 µg/mL (≈ 8.58 µM).

**Q.** And the MFC (Cryptococcus neoformans [14])?
**A.** The MFC was > 64 µg/mL.

**Q.** What about the MIC (Cryptococcus neoformans [14]) of the same compound?
**A.** Its MIC is 2 µg/mL (≈ 4.29 µM).

**Q.** What about the Cure rate (Rattus norvegicus [15]) of the same compound?
**A.** Its Cure rate is 20%.

**Q.** What about the MFC (Candida albicans [16]) of the same compound?
**A.** Its MFC is > 64 µg/mL.

**Q.** And the MIC (Candida albicans [16])?
**A.** Its MIC is 0.125 µg/mL (≈ 0.268 µM).

**Q.** What about the Survival (Mus musculus [17]) of the same compound?
**A.** The Survival was 70%.

**Q.** And the MIC (Kluyveromyces marxianus)?
**A.** The MIC was 0.125 µg/mL (≈ 0.268 µM).

**Q.** What about the MIC (Rhodotorula mucilaginosa) of the same compound?
**A.** The MIC was 5 µg/mL (≈ 10.7 µM).

**Q.** And the MFC (Candida albicans [18])?
**A.** Its MFC is > 64 µg/mL.

**Q.** What about the MIC (Candida albicans [18]) of the same compound?
**A.** The MIC was 0.125 µg/mL (≈ 0.268 µM).
